According to ChEMBL document CHEMBL2163256, “6-(methylamino)hexane-1,2,3,4,5-pentanol 4-(((1S,2S)-1-hydroxy-2,3-dihydro-1H,1'H-[2,2-biinden]-2-yl)methyl)benzoate (PH46A): a novel small molecule with efficacy in murine models of colitis” (J Med Chem, 2012):
The source made the active and inactive calls. No cut-off for these calls is given here.

Assays:
Mus musculus [1] = experiment: Toxicity in DSS-induced colitis BALB/c mouse model assessed as overt reactions at 30 mg/kg, po qd for 7 days relative to vehicle-treated control; type: organism-based; set-up: dose 30 mg/kg, route oral; conditions: in vivo, 168 h
Mus musculus [2] = experiment: Antiinflammatory activity against DSS-induced colitis BALB/c mouse model assessed as decrease in disease activity index at 30 mg/kg, po qd for 7 days measured on day 6 relative to vehicle-treated control; type: functional, organism-based; set-up: dose 30 mg/kg
Method in brief: (§1)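 Female SPF BALB/c mice, 6−8 weeks old; colitis induced by 5% DSS in tap drinking water (renewed every second day) for 7 days. Daily oral dosing for 7 days as suspension/solution in 0.5% carboxymethyl cellulose/2% Tween 80. Daily body weight; DAI per mouse each day from weight loss, occult blood and stool consistency; colon length at autopsy. Mean ± SEM, n = 6−7.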

Mus musculus [3] = experiment: Antiinflammatory activity against DSS-induced colitis BALB/c mouse model assessed as increase in colon lenght at 30 mg/kg, po qd for 7 days relative to vehicle-treated control; type: functional, organism-based; set-up: dose 30 mg/kg; method in brief: as §1
Mus musculus [4] = experiment: Antiinflammatory activity against DSS-induced colitis BALB/c mouse model assessed as decrease in disease activity index at 30 mg/kg, po qd for 7 days relative to vehicle-treated control; type: functional, organism-based; set-up: dose 30 mg/kg; method in brief: as §1
Mus musculus [5] = experiment: Antiinflammatory activity against DSS-induced colitis BALB/c mouse model assessed as reduction in shortening of colon at 30 mg/kg, po qd for 7 days measured on day 7 relative to vehicle-treated control; type: functional; set-up: scale not given: the % may be the effect or the level left; method in brief: as §1
Mus musculus [6] = experiment: Antiinflammatory activity against DSS-induced colitis BALB/c mouse model assessed as prevention of body weigth loss at 10 mg/kg, po qd for 7 days measured on day 7 relative to vehicle-treated control; type: functional; method in brief: as §1
Mus musculus [7] = experiment: Antiinflammatory activity against DSS-induced colitis BALB/c mouse model assessed as prevention of body weigth loss at 30 mg/kg, po qd for 7 days measured on day 7 relative to vehicle-treated control; type: functional; method in brief: as §1
Mus musculus [8] = experiment: Antiinflammatory activity in IL-10 -/- BALB/c mouse assessed as decrease in serum SAA level at 300 mg/kg, po administered as divided dose 3 times a week for 9 weeks (reference value: 468.9 +/- 38.37 ug/ml); type: functional
Method in brief: (§2)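 IL-10−/− BALB/c-background mice, bred SPF, treated from 6−8 weeks of age by oral gavage of 300 mg/kg/week in distilled water (vehicle), Mon/Wed/Fri, for 9 weeks. Weight, rectal bleeding and prolapse monitored. At 9 weeks serum SAA was measured by sandwich ELISA. Proximal colon (1 cm) was fixed, H&E-stained and scored blinded by two observers (maximum 4). n = 9 vehicle, 11 treated; Student's t test.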

Mus musculus [9] = experiment: Antiinflammatory activity against DSS-induced colitis BALB/c mouse model assessed as reduction in histological colon damage score at 30 mg/kg, po qd for 7 days measured on day 7 relative to vehicle-treated control; type: functional; set-up: scale not given: the % may be the effect or the level left
Method in brief: (§3)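 After 7 days of 5% DSS with daily oral dosing, about 1 cm distal colon was fixed in 10% formaldehyde-saline, paraffin-embedded, cut into 5 μm serial sections and H&E-stained. Scoring covered cell infiltration (0−3) and extent of injury (0−3), done blinded by two independent observers.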

Mus musculus [10] = experiment: Antiinflammatory activity against DSS-induced colitis BALB/c mouse model assessed as decrease in myeloperoxidative activity at 30 mg/kg, po qd for 7 days measured on day 7 relative to vehicle-treated control; type: functional; set-up: scale not given: the % may be the effect or the level left
Method in brief: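 In the 7-day 5% DSS BALB/c colitis model with daily oral dosing, colon MPO was measured in homogenized snap-frozen colon supernatant (protein determined) by a standard method.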

Mus musculus [11] = experiment: Antiinflammatory activity against DSS-induced colitis BALB/c mouse model assessed as decrease in disease activity index at 30 mg/kg, po qd for 7 days measured on day 7 relative to vehicle-treated control; type: functional; set-up: scale not given: the % may be the effect or the level left; method in brief: as §1
Mus musculus [12] = experiment: Antiinflammatory activity against DSS-induced colitis BALB/c mouse model assessed as decrease in disease activity index at 10 mg/kg, po qd for 7 days measured on day 7 relative to vehicle-treated control; type: functional; set-up: scale not given: the % may be the effect or the level left; method in brief: as §1
Mus musculus [13] = experiment: Antiinflammatory activity against DSS-induced colitis BALB/c mouse model assessed as decrease in disease activity index at 3 mg/kg, po qd for 7 days measured on day 7 relative to vehicle-treated control; type: functional; set-up: scale not given: the % may be the effect or the level left; method in brief: as §1
Mus musculus [14] = experiment: Antiinflammatory activity against po dosed DSS-induced colitis BALB/c mouse model assessed as decrease in disease activity index administered daily once for 7 days measured on day 7 relative to vehicle-treated control; type: functional, organism-based; method in brief: as §1
Mus musculus [15] = experiment: Antiinflammatory activity in IL-10 -/- BALB/c mouse assessed as reduction in histological colon damage score at 300 mg/kg, po administered as divided dose 3 times a week for 9 weeks relative to vehicle-treated control; type: functional, organism-based; set-up: dose 300 mg/kg; method in brief: as §2
Mus musculus [16] = experiment: Antiinflammatory activity in IL-10 -/- BALB/c mouse assessed as prevention of rectal prolapse at 300 mg/kg, po administered as divided dose 3 times a week for 9 weeks relative to vehicle-treated control; type: functional, organism-based; set-up: dose 300 mg/kg; method in brief: as §2
Mus musculus [17] = experiment: Antiinflammatory activity in IL-10 -/- BALB/c mouse assessed as prevention of rectal bleeding at 300 mg/kg, po administered as divided dose 3 times a week for 9 weeks relative to vehicle-treated control; type: functional, organism-based; set-up: dose 300 mg/kg; method in brief: as §2
Mus musculus [18] = experiment: Antiinflammatory activity in IL-10 -/- BALB/c mouse assessed as prevention of weight loss at 300 mg/kg, po administered as divided dose 3 times a week for 9 weeks relative to vehicle-treated control; type: functional, organism-based; set-up: dose 300 mg/kg; method in brief: as §2
Mus musculus [19] = experiment: Antiinflammatory activity against po dosed DSS-induced colitis BALB/c mouse model assessed as reduction in histological colon damage score administered daily once for 7 days measured on day 7; type: functional, organism-based; method in brief: as §3
Mus musculus [20] = experiment: Antiinflammatory activity against DSS-induced colitis BALB/c mouse model assessed as reduction in TNFalpha level at 30 mg/kg, po qd for 7 days measured on day 7 relative to vehicle-treated control; type: functional, organism-based; set-up: dose 30 mg/kg
Method in brief: (§4)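 DSS colitis in female BALB/c mice (5% DSS in drinking water, 7 days, daily oral dosing). At autopsy, colon remaining after histology sampling snap-frozen, stored at −20 °C, thawed, contents removed, chopped and homogenized; supernatant protein determined. IL1b, IL6 and TNFα in colon supernatant by sandwich ELISA, expressed as ng/mg. Mean ± SEM, n = 6−7.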

Mus musculus [21] = experiment: Antiinflammatory activity against DSS-induced colitis BALB/c mouse model assessed as reduction in IL6 level at 30 mg/kg, po qd for 7 days measured on day 7 relative to vehicle-treated control; type: functional, organism-based; set-up: dose 30 mg/kg; method in brief: as §4
Mus musculus [22] = experiment: Antiinflammatory activity against DSS-induced colitis BALB/c mouse model assessed as reduction in IL1b level at 30 mg/kg, po qd for 7 days measured on day 7 relative to vehicle-treated control; type: functional, organism-based; set-up: dose 30 mg/kg; method in brief: as §4
Mus musculus [23] = experiment: Antiinflammatory activity against po dosed DSS-induced colitis BALB/c mouse model assessed as reduction in TNFalpha level administered daily once for 7 days measured on day 7 relative to vehicle-treated control; type: functional, organism-based; method in brief: as §4
Mus musculus [24] = experiment: Antiinflammatory activity against po dosed DSS-induced colitis BALB/c mouse model assessed as reduction in IL6 level administered daily once for 7 days measured on day 7 relative to vehicle-treated control; type: functional, organism-based; method in brief: as §4
Mus musculus [25] = experiment: Antiinflammatory activity against po dosed DSS-induced colitis BALB/c mouse model assessed as reduction in IL1b level administered daily once for 7 days measured on day 7 relative to vehicle-treated control; type: functional, organism-based; method in brief: as §4
Mus musculus [26] = experiment: Antiinflammatory activity against po dosed DSS-induced colitis BALB/c mouse model assessed as reduction in shortening of colon administered daily once for 7 days measured on day 7 relative to vehicle-treated control; type: functional, organism-based; method in brief: as §1
Mus musculus [27] = experiment: Antiinflammatory activity against DSS-induced colitis BALB/c mouse model assessed as increase in colon lenght at 10 mg/kg, po qd for 7 days relative to vehicle-treated control; type: functional, organism-based; set-up: dose 10 mg/kg; method in brief: as §1
Mus musculus [28] = experiment: Antiinflammatory activity against DSS-induced colitis BALB/c mouse model assessed as decrease in disease activity index at 10 mg/kg, po qd for 7 days relative to vehicle-treated control; type: functional, organism-based; set-up: dose 10 mg/kg; method in brief: as §1
Mus musculus [29] = experiment: Antiinflammatory activity against DSS-induced colitis BALB/c mouse model assessed as prevention of body weight loss at 10 mg/kg, po qd for 7 days relative to vehicle-treated control; type: functional, organism-based; set-up: dose 10 mg/kg; method in brief: as §1

O=C(O)c1ccc(C[C@]2(C3=Cc4ccccc4C3)Cc3ccccc3[C@@H]2O)cc1
Activity (Mus musculus [1]): Non-toxic
Activity (Mus musculus [2]): inactive
Activity (Mus musculus [3]): Active
Activity (Mus musculus [4]): Active

CNC[C@H](O)[C@@H](O)[C@H](O)[C@H](O)CO.O=C(O)c1ccc(C[C@@]2(C3=Cc4ccccc4C3)Cc3ccccc3[C@H]2O)cc1
Activity (Mus musculus [5]): 76%
Activity (Mus musculus [6]): 12.8%
Activity (Mus musculus [7]): 6.2%
Activity (Mus musculus [8]): 342.7 µg/mL
Activity (Mus musculus [9]): >75%
Activity (Mus musculus [10]): 63%
Activity (Mus musculus [11]): 80%
Activity (Mus musculus [12]): 54%
Activity (Mus musculus [13]): 24%

O=C(O)c1ccc(C[C@@]2(C3=Cc4ccccc4C3)Cc3ccccc3[C@H]2O)cc1
Activity (Mus musculus [14]): Dose-dependent effect
Activity (Mus musculus [15]): Active
Activity (Mus musculus [16]): inactive
Activity (Mus musculus [17]): inactive
Activity (Mus musculus [18]): inactive
Activity (Mus musculus [19]): Dose-dependent effect
Activity (Mus musculus [20]): Active
Activity (Mus musculus [21]): Active
Activity (Mus musculus [22]): Active
Activity (Mus musculus [23]): Dose-dependent effect
Activity (Mus musculus [24]): Dose-dependent effect
Activity (Mus musculus [25]): Dose-dependent effect
Activity (Mus musculus [26]): Dose-dependent effect
Activity (Mus musculus [27]): Active
Activity (Mus musculus [28]): Active
Activity (Mus musculus [29]): Active
Activity (Mus musculus [3]): Active
Activity (Mus musculus [4]): Active

O=C(O)c1ccc(C[C@]2(C3=Cc4ccccc4C3)Cc3ccccc3[C@H]2O)cc1
Activity (Mus musculus [1]): Non-toxic
Activity (Mus musculus [27]): inactive
Activity (Mus musculus [28]): inactive
Activity (Mus musculus [3]): Active
Activity (Mus musculus [4]): Active
